Each block holds one compound with its values, some of them ahead of it. The source made the active and inactive calls. No cut-off for these calls is given here.
Columns and labels:
[1] = molecular target: T1, Epidermal growth factor receptor (Homo sapiens, UniProt P00533); test: Inhibition of EGF-induced EGFR phosphorylation at Y1068 in human HeLa cells pretreated for 6 hrs followed by EGF cells and measured after 15 mins by Western blot analysis; type: cell-based
Procedure, shortened: (§1)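 HeLa cells treated 6 h with compound (10-1000 nM) or erlotinib, then stimulated with EGF for 15 min. EGF level is given as 50 ng/mL in the methods and 30 ng/mL in the figure legend. Lysates immunoblotted for total EGFR and phospho-Y1068, with β-actin as loading control.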

Tubulin (Bos taurus) = Tubulin (Bos taurus) (UniProt Q6B856+Q862L2+Q862F3); test: Inhibition of [3H]-colchicine binding to bovine brain tubulin at 1 to 5 uM after 20 mins relative to control
Procedure, shortened: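 Colchicine-binding inhibition in mixtures of 1 μM tubulin, 5 μM [3H]colchicine and test compound at 1 or 5 μM.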

Jurkat [2] = test: Antiproliferative activity against human Jurkat cells after 72 hrs by MTT assay; type: functional, cell-based
Procedure, shortened: (§2)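 Cells in medium with 10% FBS, seeded at 8×10^3 per well, 18 h at 37 °C, 5% CO2, then graded compound concentrations (DMSO ≤0.25%) for 72 h. Viability by MTT. […] Mean ± SE of dose-response curves from at least three independent experiments.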

B16 [3] = test: Antiproliferative activity against mouse B16 cells after 72 hrs by MTT assay; type: functional, cell-based; conditions: B16, 72 h
HT-29 = test: Antiproliferative activity against human HT-29 cells after 72 hrs by MTT assay; type: functional, cell-based; conditions: HT-29, 72 h
HeLa [4] = test: Induction of apoptosis in human HeLa cells at 50 nM after 24 to 48 hrs by Annexin V/propidium iodide-double staining-based flow cytometry; type: functional, cell-based; conditions: TDE = time-dependent effect
Procedure, shortened: (§3)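 HeLa or Jurkat cells exposed 24 or 48 h, then double-labelled with annexin-V-FITC and PI and analysed by flow cytometry for phosphatidylserine exposure.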

B16 [5] = test: Antitumor activity against mouse B16 cells allografted in C57BL/6 mouse assessed as reduction in tumor burden at 3 mg/kg, ip dosing starting on day 9 post tumor injection administered […] on day 9,11, 13 and 15 relative to control; type: functional; design: scale not given: the % may be the effect or the level left
Procedure, shortened: (§4)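 Six-week-old male C57BL/6 mice injected subcutaneously in the dorsolateral flank with 2.5×10^5 BL6-B16 melanoma cells in PBS. Once tumors were palpable, ip dosing every other day on days 9, 11, 13 and 15 at 3 or 7.5 mg/kg in 50 µL DMSO. Vehicle controls; CA-4P 30 mg/kg reference. Tumor volume and body weight tracked; 5 mice/group, mean ± SEM.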

HeLa [6] = test: Induction of apoptosis in human HeLa cells assessed as decrease in bcl2 expression at 50 to 100 nM after 24 to 48 hrs by Western blot analysis; type: functional, cell-based
Procedure, shortened: (§5)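 HeLa cells incubated with compound at indicated concentrations and times, then washed in ice-cold PBS and lysed 30 min on ice. 10 µg protein per lane run on SDS-PAGE, transferred to PVDF and blocked overnight at 4 °C in 5% BSA. Probed 2 h at room temperature for PARP, Mcl-1 or Bcl-2, detected by ECL, and reprobed for β-actin as loading control.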

HUVEC [7] = test: Antivascular activity in HUVEC assessed as effect on number of meshes at 10 to 100 nM after 1 hr by matrigel assay; type: functional, cell-based; conditions: Homo sapiens
Procedure, shortened: (§6)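 HUVECs (primary cord-derived, passages 1-6), 6×10^4 cells per well on Matrigel, left 6 h to form capillary tubes. Compound at 10 or 100 nM then added for 1 h. Five fields per well photographed at 10x, and network dimensional/topological parameters quantified. Mean ± S.E.M. of three independent experiments.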

B16 [8] = test: Antitumor activity against mouse B16 cells allografted in C57BL/6 mouse assessed as reduction in tumor burden at 7.5 mg/kg, ip dosing starting on day 9 post tumor injection administered […] on day 9,11, 13 and 15 relative to control; type: functional; design: scale not given: the % may be the effect or the level left; procedure, shortened: as §4
HeLa [9] = test: Induction of cell cycle arrest in human HeLa cells assessed as arrest in mitotic phase at 100 nM after 24 hrs by p-histone H3 antibody staining based flow cytometry (reference value: 1.32%); type: functional
Jurkat [10] = test: Induction of apoptosis in human Jurkat cells at 50 nM after 24 to 48 hrs by Annexin V/propidium iodide-double staining-based flow cytometry; type: functional, cell-based; conditions: TDE = time-dependent effect; procedure, shortened: as §3
[11] = molecular target: T1, Epidermal growth factor receptor; test: Inhibition of wild type EGFR (unknown origin) by bioluminescent ADP-glo kinase assay
[12] = Toxicity in C57BL/6 mouse allografted with mouse B16 cells assessed as body weight loss at 3 to 7.5 mg/kg, ip dosing starting on day 9 post tumor injection administered […] on day 9,11, 13 and 15; type: organism-based; conditions: in vivo; procedure, shortened: as §4
HUVEC [13] = test: Antivascular activity in HUVEC assessed as effect on total branching length at 10 to 100 nM after 1 hr by matrigel assay; type: functional, cell-based; conditions: Homo sapiens; procedure, shortened: as §6
[14] = Cytotoxicity against HUVEC assessed as inhibition of cell growth; type: cell-based; conditions: human, HUVEC cells
HUVEC [15] = test: Antivascular activity in HUVEC assessed as effect on nodes at 10 to 100 nM after 1 hr by matrigel assay; type: functional, cell-based; conditions: Homo sapiens; procedure, shortened: as §6
Tubulin = Tubulin (Bos taurus, UniProt Q6B856+Q862L2+Q862F3); test: Inhibition of bovine brain tubulin polymerization after 20 mins
Procedure, shortened: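 Bovine brain tubulin (10 μM) preincubated with varying compound concentrations in 0.8 M monosodium glutamate, pH 6.6, at 30 °C, then chilled to 0 °C. 0.4 mM GTP added, mixtures warmed to 30 °C, assembly followed by turbidity at 350 nm.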

[16] = molecular target: T2, Vascular endothelial growth factor receptor 2 (Homo sapiens, UniProt P35968); test: Inhibition of wild type VEGFR2 (unknown origin) by bioluminescent ADP-glo kinase assay
T2 sequence (P35968 whole entry): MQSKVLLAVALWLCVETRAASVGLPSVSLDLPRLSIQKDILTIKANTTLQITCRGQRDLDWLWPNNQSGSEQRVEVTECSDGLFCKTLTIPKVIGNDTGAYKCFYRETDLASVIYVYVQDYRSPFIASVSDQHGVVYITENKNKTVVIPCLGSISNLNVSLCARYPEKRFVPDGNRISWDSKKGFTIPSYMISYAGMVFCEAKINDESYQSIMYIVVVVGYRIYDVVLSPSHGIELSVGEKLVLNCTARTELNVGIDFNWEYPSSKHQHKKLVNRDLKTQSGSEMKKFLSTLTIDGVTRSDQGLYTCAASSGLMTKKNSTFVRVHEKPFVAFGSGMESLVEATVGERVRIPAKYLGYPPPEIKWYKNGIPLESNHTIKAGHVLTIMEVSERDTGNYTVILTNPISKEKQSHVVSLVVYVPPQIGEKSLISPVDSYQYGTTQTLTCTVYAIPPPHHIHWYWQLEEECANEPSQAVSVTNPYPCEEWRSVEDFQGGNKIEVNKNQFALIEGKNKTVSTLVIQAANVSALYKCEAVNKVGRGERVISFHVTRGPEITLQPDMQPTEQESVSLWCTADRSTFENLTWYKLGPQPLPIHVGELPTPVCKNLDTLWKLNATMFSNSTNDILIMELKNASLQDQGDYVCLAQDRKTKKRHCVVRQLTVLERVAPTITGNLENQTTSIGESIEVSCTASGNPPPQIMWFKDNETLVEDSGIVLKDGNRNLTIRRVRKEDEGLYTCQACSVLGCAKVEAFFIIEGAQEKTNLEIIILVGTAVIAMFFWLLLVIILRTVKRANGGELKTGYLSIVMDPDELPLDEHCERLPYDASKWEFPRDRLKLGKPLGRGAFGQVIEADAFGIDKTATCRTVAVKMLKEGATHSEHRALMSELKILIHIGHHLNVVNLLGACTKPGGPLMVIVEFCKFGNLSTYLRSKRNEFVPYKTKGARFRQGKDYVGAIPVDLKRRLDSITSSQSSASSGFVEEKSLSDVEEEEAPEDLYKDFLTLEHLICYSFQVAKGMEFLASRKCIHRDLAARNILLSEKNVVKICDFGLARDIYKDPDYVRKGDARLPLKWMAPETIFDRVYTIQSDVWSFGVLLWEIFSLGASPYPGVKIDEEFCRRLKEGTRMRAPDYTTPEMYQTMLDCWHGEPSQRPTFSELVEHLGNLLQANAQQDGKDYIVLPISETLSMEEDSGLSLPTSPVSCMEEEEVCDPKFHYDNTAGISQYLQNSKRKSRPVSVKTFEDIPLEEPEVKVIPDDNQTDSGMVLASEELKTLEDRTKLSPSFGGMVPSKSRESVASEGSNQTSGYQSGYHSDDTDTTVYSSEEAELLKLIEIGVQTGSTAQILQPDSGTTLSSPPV

[17] = molecular target: T1, Epidermal growth factor receptor; test: Inhibition of EGF-induced EGFR phosphorylation at Y1068 in human HeLa cells at 1 uM pretreated for 6 hrs followed by EGF cells and measured after 15 mins by Western blot analysis; type: cell-based; procedure, shortened: as §1
HeLa [18] = test: Antiproliferative activity against human HeLa cells after 72 hrs by MTT assay; type: functional, cell-based
HeLa [19] = test: Induction of cell cycle arrest in human HeLa cells assessed as arrest in mitotic phase at 50 nM after 24 hrs by p-histone H3 antibody staining based flow cytometry (reference value: 1.32%); type: functional
Jurkat [20] = test: Induction of cell cycle arrest in human Jurkat cells assessed as accumulation at G2/M phase at 25 nM after 24 hrs by propidium iodide-stained flow cytometry; type: functional, cell-based
Procedure, shortened: (§7)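 5×10^5 HeLa or Jurkat cells exposed 24 h, then collected, fixed in ice-cold 70% ethanol, treated with lysis buffer containing RNase A and 0.1% Triton X-100, and stained with PI. DNA content by flow cytometry. Mean ± SEM, three independent experiments.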

HUVEC [21] = test: Antivascular activity in HUVEC assessed as effect on master junction at 10 to 100 nM after 1 hr by matrigel assay; type: functional, cell-based; conditions: Homo sapiens; procedure, shortened: as §6
HeLa [22] = test: Induction of cell cycle arrest in human HeLa cells assessed as accumulation at G2/M phase at 25 nM after 24 hrs by propidium iodide-stained flow cytometry; type: functional, cell-based; procedure, shortened: as §7
A549 = test: Antiproliferative activity against human A549 cells after 72 hrs by MTT assay; type: functional, cell-based; conditions: A549, 72 h
RS4-11 = test: Antiproliferative activity against human RS4:11 cells after 72 hrs by MTT assay; type: functional, cell-based; conditions: RS4-11, 72 h; procedure, shortened: as §2
HeLa [23] = test: Induction of apoptosis in human HeLa cells assessed as decrease in […] expression at 50 to 100 nM after 24 to 48 hrs by Western blot analysis; type: functional, cell-based; procedure, shortened: as §5
HeLa [24] = test: Induction of ROS generation in human HeLa cells at 50 nM after 12 hrs by 2,7-dichlorodihydrofluorescein diacetate-staining based flow cytometry; type: functional, cell-based
Procedure, shortened: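 HeLa cells exposed 3, 6, 12 or 24 h to 50, 100 or 250 nM, then stained with JC-1 for mitochondrial potential or H2-DCFDA for ROS. Analysed by flow cytometry.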

HUVEC [25] = test: Antivascular activity in HUVEC assessed as effect on mesh area at 10 to 100 nM after 1 hr by matrigel assay; type: functional, cell-based; conditions: Homo sapiens; procedure, shortened: as §6
HUVEC [26] = test: Antivascular activity in HUVEC assessed as effect on segment length at 10 to 100 nM after 1 hr by matrigel assay; type: functional, cell-based; conditions: Homo sapiens; procedure, shortened: as §6
[27] = molecular target: T2, Vascular endothelial growth factor receptor 2; test: Inhibition of VEGFR2 (unknown origin)

T1 sequence (P00533 whole entry): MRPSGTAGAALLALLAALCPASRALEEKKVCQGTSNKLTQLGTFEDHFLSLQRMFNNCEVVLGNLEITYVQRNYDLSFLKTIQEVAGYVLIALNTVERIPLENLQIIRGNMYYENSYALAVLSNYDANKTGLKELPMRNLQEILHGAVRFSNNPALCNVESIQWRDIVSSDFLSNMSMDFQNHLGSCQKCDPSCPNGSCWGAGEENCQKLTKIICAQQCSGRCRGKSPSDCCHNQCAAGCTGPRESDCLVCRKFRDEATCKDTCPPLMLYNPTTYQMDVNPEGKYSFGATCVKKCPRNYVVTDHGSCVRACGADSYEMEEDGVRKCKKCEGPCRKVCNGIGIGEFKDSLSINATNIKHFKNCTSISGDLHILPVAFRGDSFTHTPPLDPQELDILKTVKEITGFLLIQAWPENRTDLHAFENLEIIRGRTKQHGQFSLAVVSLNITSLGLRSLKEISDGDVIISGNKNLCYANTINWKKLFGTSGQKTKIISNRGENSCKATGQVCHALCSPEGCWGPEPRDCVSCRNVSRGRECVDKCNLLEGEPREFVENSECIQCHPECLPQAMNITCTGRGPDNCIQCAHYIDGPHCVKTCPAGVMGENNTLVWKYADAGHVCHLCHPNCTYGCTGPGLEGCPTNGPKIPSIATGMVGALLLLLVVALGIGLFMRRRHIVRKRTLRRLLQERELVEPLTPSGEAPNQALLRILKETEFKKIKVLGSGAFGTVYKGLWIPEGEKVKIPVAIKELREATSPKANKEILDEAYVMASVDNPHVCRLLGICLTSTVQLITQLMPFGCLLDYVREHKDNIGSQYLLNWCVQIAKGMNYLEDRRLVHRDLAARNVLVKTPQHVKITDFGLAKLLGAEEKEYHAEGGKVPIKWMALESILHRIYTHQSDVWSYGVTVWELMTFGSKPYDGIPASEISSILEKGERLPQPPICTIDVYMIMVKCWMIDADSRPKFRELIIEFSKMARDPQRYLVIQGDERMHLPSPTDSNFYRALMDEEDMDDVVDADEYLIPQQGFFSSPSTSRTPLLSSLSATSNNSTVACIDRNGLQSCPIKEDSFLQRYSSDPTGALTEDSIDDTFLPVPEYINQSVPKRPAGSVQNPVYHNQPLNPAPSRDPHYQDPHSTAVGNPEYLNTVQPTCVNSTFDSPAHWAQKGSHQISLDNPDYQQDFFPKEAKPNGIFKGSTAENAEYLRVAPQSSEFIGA

SMILES: COc1cc(Nc2ncnc3cc(-c4cccs4)sc23)cc(OC)c1OC
- IC50 (Jurkat [2]): 0.08 µM
- IC50 (HT-29): 0.21 µM
- IC50 [11]: 0.0025 µM
- IC50 (Tubulin): 18 µM
- IC50 [16]: > 1 µM
- IC50 (HeLa [18]): 1.7 µM
- IC50 (A549): 5.1 µM
- IC50 (RS4-11): 0.36 µM

SMILES: COc1cc(Nc2ncnc3cc(-c4ccc(I)cc4)sc23)cc(OC)c1OC
- inhibition (Tubulin (Bos taurus)): 35%
- IC50 (Jurkat [2]): 0.3 µM
- IC50 (HT-29): 0.25 µM
- IC50 [11]: 0.01 µM
- IC50 (Tubulin): 2.5 µM
- IC50 [16]: > 1 µM
- IC50 (HeLa [18]): 0.28 µM
- IC50 (A549): 0.77 µM
- IC50 (RS4-11): 0.17 µM

SMILES: COc1ccc(/C=C\c2cc(OC)c(OC)c(OC)c2)cc1O [COMBRETASTATIN A4]
- IC50 (RS4-11): 0.001 µM

Second part, led by results:

- inhibition [1]: Dose-dependent effect
- inhibition (Tubulin (Bos taurus)): 76%
- IC50 (Jurkat [2]): 0.001 µM
- IC50 (B16 [3]): 0.0234 µM
- IC50 (HT-29): 0.02 µM
- IC50 [11]: 0.03 µM
- IC50 (Tubulin): 0.71 µM
- IC50 [16]: > 1 µM
- inhibition [17]: Active
- IC50 (HeLa [18]): 0.001 µM
- IC50 (A549): 0.019 µM
- IC50 (RS4-11): 0.002 µM
SMILES: COc1cc(Nc2ncnc3cc(-c4ccc(C)cc4)sc23)cc(OC)c1OC
- Activity (HeLa [4]): Tde
- Activity (B16 [5]): 28%
- Activity (HeLa [6]): Active
- Activity (HUVEC [7]): Active
- Activity (B16 [8]): 52.5%
- Activity (HeLa [9]): 49.4 - 50%
- Activity (Jurkat [10]): Tde
- Activity [12]: Non-Toxic
- Activity (HUVEC [13]): Active
- GI50 [14]: 0.056 µM
- Activity (HUVEC [15]): Active
- Activity (HeLa [19]): 36.8 - 38%
- Activity (Jurkat [20]): Active
- Activity (HUVEC [21]): Active
- Activity (HeLa [22]): Active
- Activity (HeLa [23]): Active
- Activity (HeLa [24]): Active
- Activity (HUVEC [25]): Active
- Activity (HUVEC [26]): Active

- inhibition (Tubulin (Bos taurus)): 35%
- IC50 (Jurkat [2]): 0.03 µM
- IC50 (HT-29): 0.15 µM
- IC50 [11]: 0.326 µM
- IC50 (Tubulin): 2.5 µM
- IC50 (HeLa [18]): 0.22 µM
- IC50 (A549): 0.53 µM
- IC50 (RS4-11): 0.19 µM
SMILES: COc1cc(Nc2ncnc3cc(-c4ccc(Br)cc4)sc23)cc(OC)c1OC

- IC50 [27]: 0.14 µM
SMILES: Cc1cc2cc(Nc3ncnc4cc(-c5ccccc5)sc34)ccc2[nH]1

- IC50 (Jurkat [2]): 2 µM
- IC50 (HT-29): 6.3 µM
- IC50 (HeLa [18]): 4.9 µM
- IC50 (A549): 1.1 µM
- IC50 (RS4-11): 1.3 µM
SMILES: COc1cc(Nc2ncnc3cc(-c4ccc([N+](=O)[O-])cc4)sc23)cc(OC)c1OC
